# Experimental data pooled from the literature.
# Target: DNA-dependent protein kinase catalytic subunit (PRKDC, Homo sapiens, UniProt P78527)
Compound,observed,mode,technique,cells,concentration,measurement,result
CNc1cc(Oc2cc(C(=O)Nc3cc(N4CCN(C)CC4)cc(C(F)(F)F)c3)ccc2C)ncn1,target engagement in cells,inhibitor,chemoproteomics,Huh-7,1 µM,inhibition,-44.8%
COc1cc2ncnc(Nc3ccc(Oc4ccccc4)cc3C)c2cc1OC,enzyme activity,inhibitor,,,1 µM,inhibition,9%
CC(C)(C)c1nc2c(s1)c1nc(N)ncc1c1ccc(NS(=O)(=O)c3c(F)cccc3F)c(F)c12,enzyme activity,inhibitor,radiometric,,1 µM,remaining activity,94%
Cc1cc(NC(=O)c2cccc3cc(-c4cccc5[nH]nc(N)c45)ccc23)ccc1F,enzyme activity,inhibitor,,,0.1 µM,activity vs control,99%
C=CC(=O)Nc1cc(Nc2nccc(Nc3cc(Cl)c(F)cc3C(C)(C)O)n2)c(OC)cc1N1CC[C@@H](N(C)C)C1,enzyme activity,inhibitor,,,1 µM,inhibition,-1%
CS(=O)(=O)Nc1cccc(-c2csc(NC(=O)CSc3nc4nccnc4c(=O)n3CCc3ccccc3)n2)c1,enzyme activity,inhibitor,,,10 µM,inhibition,12%
CC(C)(C)c1nc(-c2cccc(NS(=O)(=O)c3c(F)cccc3F)c2F)c(-c2ccnc(N)n2)s1,enzyme activity,inhibitor,radiometric,,1 µM,remaining activity,92%
Cc1ccc(NC(=O)c2ccc(C)c(C(F)(F)F)c2)cc1C#Cc1nn(C2CCC(O)CC2)c2ncnc(N)c12 (stereo not drawn),cell-free assay,,,,10 µM,remaining signal,94%
O=C(CSc1nc2nccnc2c(=O)n1CCc1ccccc1)Nc1nccs1,enzyme activity,inhibitor,,,10 µM,inhibition,23%
Cc1cnc(NC2CCOCC2)nc1-n1cnc(C(=O)NC(CN)c2cc(F)cc(Cl)c2)c1 (stereo not drawn),enzyme activity,inhibitor,radiometric,,1 µM,remaining activity,119%
Cc1ccc(C(=O)NCc2ccsc2)cc1C#Cc1cn(C(C)C)c2ncnc(N)c12,enzyme activity,inhibitor,,,1 µM,activity vs control,95%
COc1cc2ncnc(Nc3ccc(Oc4ccccc4)c(C)c3C)c2cc1OC,enzyme activity,inhibitor,,,1 µM,inhibition,9%
